# PAFAH2 FP inh = PAFAH2 (human) inhibition; inhibition, % at 3.39 µM; hit rate 0.99% among 340,000; AID 492956; Q99487; recombinant PAFAH2, FP-rhodamine activity probe, fluorescence polarization;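 active = inhibition above the mean over all tested compounds plus 3 SD, cut at about 30% in these data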;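 also: inhibitors block probe labeling of enzyme so polarization drops; 0% = enzyme with DMSO and 100% = wells lacking PAFAH2 protein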
# ABHD4 inh = inhibitors of mouse ABHD4. Q8VD66. purified mABHD4, FP-Rh probe fluorescence polarization. inhibition, % at 8.92 µM. hit rate 0.54% among 370,000;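 active = inhibition exceeding the mean over every tested compound plus 3 SD, cut at about 30% in these data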;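 also: 0% = plate median of compound wells and 100% = S159A mutant with DMSO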
#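 system = mouse ABHD4 enzyme, wild type | medium = HEPES pH 7.0, NaCl, Pluronic buffer | also added = FP-Rh probe | incubation = Enzyme–compound pre-incubation 45 min, then probe 60 min, both 25 °C | technique = fluorescence polarization, excitation 525 nm, emission 598 nm, BODIPY TMR filters | controls = S159A mutant high control, sample median low control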
# pPAFAH inh = pPAFAH (human) enzyme inhibition | Q13093 | recombinant pPAFAH, FP-rhodamine probe fluorescence polarization | inhibition, % at 3.39 µM | hit rate 1.5% among 330,000 | AID 463082;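 active = inhibition above the mean inhibition across the screen plus 3 SD, cut at about 25% in these data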;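 also: inhibitors block binding of the rhodamine activity-based probe so polarization drops; 0% = enzyme with DMSO and 100% = wells lacking pPAFAH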
# HTRA1 inh = HTRA1 (human) protease inhibition. AID 504803. hit rate 0.5% among 340,000. inhibition, % at 5.96 µM. recombinant HTRA1, FP-rhodamine activity-based probe, fluorescence polarization. Q92743; in the data active = inhibition above about 36%;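 also: 0% = enzyme with DMSO and 100% = wells lacking enzyme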
# Target sequence (Q92743 whole entry, looked up): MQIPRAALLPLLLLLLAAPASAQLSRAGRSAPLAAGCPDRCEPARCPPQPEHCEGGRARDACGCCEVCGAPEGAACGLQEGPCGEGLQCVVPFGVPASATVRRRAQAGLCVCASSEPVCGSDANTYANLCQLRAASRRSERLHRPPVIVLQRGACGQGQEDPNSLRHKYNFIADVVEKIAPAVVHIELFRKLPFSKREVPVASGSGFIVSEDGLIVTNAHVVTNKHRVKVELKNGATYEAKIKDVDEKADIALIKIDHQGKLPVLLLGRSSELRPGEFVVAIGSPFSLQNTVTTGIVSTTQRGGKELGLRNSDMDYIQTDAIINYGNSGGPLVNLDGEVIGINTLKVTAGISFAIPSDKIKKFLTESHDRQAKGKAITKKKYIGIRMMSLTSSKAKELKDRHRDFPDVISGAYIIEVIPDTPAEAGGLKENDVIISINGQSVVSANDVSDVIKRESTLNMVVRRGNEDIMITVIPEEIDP
# PAFAH1B2 inh = PAFAH1B2 (human) inhibition; hit rate 1.2% among 340,000; inhibition, % at 3.39 µM; AID 492953; recombinant PAFAH1B2, FP-rhodamine activity probe, fluorescence polarization; P68402;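 active = inhibition above the mean of all tested compounds plus 3 SD, cut at about 24% in these data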;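 also: 0% = enzyme with DMSO and 100% = wells lacking PAFAH1B2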
# PAFAH1B3 inh = PAFAH1B3 (human) inhibition; inhibition, % at 3.39 µM; recombinant PAFAH1B3, FP-rhodamine probe, fluorescence polarization; hit rate 0.28% among 340,000; Q15102;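 active = inhibition above the screen-wide average of all tested compounds plus 3 SD, cut at about 25% in these data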;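 also: 0% = enzyme with DMSO only and 100% = wells lacking PAFAH1B3 protein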
# PAFAH2 confirm = confirmation of human PAFAH2 inhibitors | shares compounds with PAFAH2 FP inh | recombinant PAFAH2, FP-rhodamine activity probe, fluorescence polarization | inhibition, % at 3.39 µM | hit rate 65% among 2,300 | AID 493030;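 active = mean inhibition over three repeats above a set limit taken from the earlier primary screen, cut at about 30% in these data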;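 also: inhibitor blocks binding of rhodamine activity probe so polarization falls; 0% = enzyme with DMSO and 100% = wells lacking PAFAH2 protein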
# PAFAH1B3 confirm = confirmation of human PAFAH1B3 inhibitors. shares compounds with PAFAH1B3 inh. recombinant PAFAH1B3, FP-Rh activity-based probe, fluorescence polarization. inhibition, % at 3.39 µM. hit rate 30% among 390. AID 493032;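 active = average inhibition over triplicate runs above the hit cutoff set in the earlier primary screen, cut at about 25% in these data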;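 also: 0% = enzyme with DMSO and 100% = wells lacking PAFAH1B3 protein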
# mABHD4 conf = ABHD4 (mouse) inhibition, FP confirmation. shares compounds with ABHD4 inh. purified mABHD4, FP-Rh probe fluorescence polarization. inhibition, % at 8.92 µM. hit rate 55% among 1,800. AID 720658;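 active = mean inhibition across replicates above the hit cutoff set in the primary screen, cut at about 30% in these data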;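 also: 0% = wild-type ABHD4 with DMSO and 100% = catalytically dead S159A mutant with DMSO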
# * hit, by the source's call; nt = no result given; + = active, no number. Only some compounds are listed: those with a hit (about 2.8% of all), similar ones and a draw of the others.
SMILES,PAFAH2 FP inh,ABHD4 inh,pPAFAH inh,HTRA1 inh,PAFAH1B2 inh,PAFAH1B3 inh,PAFAH1B3 confirm,others
O=C(COc1ccc(-c2ccccc2)cc1)NNC(=O)Nc1ccccc1,-7.5,-29.1,-0.1,-14.1,0.5,-4.1,nt,
ON=C1c2ccccc2-c2ccc(O)cc21,6.6,6.9,nt,-3.3,3.3,36.7*,27.7*,
CN(C)c1ccc(NC(=O)Nc2ccc3c(c2)c(=O)n(C)n3Cc2ccccc2)cc1,nt,24.0,nt,nt,nt,nt,nt,
C[C@@H]1C=C(C(=O)NCc2nc3ccccc3[nH]2)O[C@H](OCCCCO)C1,-3.2,9.4,-2.4,4.8,-6.2,+,7.9,
CCc1ccc(NC(=O)NNC(=O)c2ccc3ccccc3c2O)cc1,-6.0,5.9,nt,10.5,12.3,36.3*,74.0*,
CCOC(=O)[C@@]12CCCC=C1N(CCc1ccc(Cl)cc1)C(=O)[C@H]2CC(=O)NCc1ccc(OC)c(OC)c1,nt,-0.8,nt,nt,nt,nt,nt,
O=[N+]([O-])c1cc(Br)c(O)c(/C=N/Nc2nnnn2-c2cccc3ccccc23)c1,35.1*,39.0*,33.5*,23.7,18.1,20.8,nt,PAFAH2 confirm=23.6;mABHD4 conf=64.5*
Cc1ccc(NC2=CC(=O)C(=O)c3ccccc32)cc1,4.2,37.8*,9.2,8.6,7.7,25.5*,20.7,mABHD4 conf=21.7
NC1=C(Br)C(=O)c2ncccc2C1=O,24.8,6.1,nt,13.5,15.9,58.5*,40.9*,
COc1ccc(C(=O)N[C@H]2CC[C@@]34CCCN3C(=O)CCC[C@H]4[C@H]2C)cc1,nt,0.1,nt,nt,nt,nt,nt,
CCCCCCCCN1C(=O)[C@@H](CC(=O)NCCCOCCCC)C[C@@]2(C(=O)OC)C1=C[C@H](C(C)(C)C)O[C@@H]2C,nt,7.0,nt,nt,nt,nt,nt,
CC(C)CC(CCOCCO)NC(=O)OCc1ccccc1[N+](=O)[O-] (stereo unspecified),nt,2.4,nt,nt,nt,nt,nt,
Cc1cc(NC2=CC(=O)C(=O)c3ccccc32)no1,20.4,22.1,nt,11.2,10.8,33.2*,34.1*,
CCCCCCC(=O)Nc1nc(C)c(-c2csc(Nc3ccc(Cl)cc3)n2)s1,23.9,nt,12.6,30.1,20.9,28.0*,12.7,
CCOC(=O)c1c(C)oc2c1C(=O)c1ccccc1C2=O,5.5,0.5,5.7,4.1,10.5,29.9*,22.6,
C[C@H]1[C@@H](NC(=O)c2cccc(C(F)(F)F)c2)CC[C@@]23CCCN2C(=O)CCC[C@@H]13,nt,7.0,nt,nt,nt,nt,nt,
Fc1ccc(F)c(Cn2ccc3ccc(-c4ccc5ccn(Cc6cc(F)ccc6F)c5c4)cc32)c1,nt,-2.5,nt,nt,nt,nt,nt,
COc1ccc(CCN(Cc2cccs2)S(=O)(=O)c2ccc(C)s2)cc1OC,nt,-6.3,nt,nt,nt,nt,nt,
O=C(Cn1ncc(Cl)c(Cl)c1=O)NC1CCCCC1,3.4,6.2,-2.2,-0.7,1.1,28.9*,20.7,
COC(=O)[C@]12C[C@H](CC(=O)N3CCN(C(=O)c4ccco4)CC3)C(=O)N(CCC3=CCCCC3)C1=C[C@H](C1CCCC1)O[C@@H]2C,nt,0.4,nt,nt,nt,nt,nt,
COc1ccc(CN(CCN2CCOCC2)C(=O)c2cccc(F)c2)cc1OC,nt,-0.9,nt,nt,nt,nt,nt,
CC1=C(C#N)C(=O)NC(=O)/C1=C\c1ccc(-c2ccc(C)cc2[N+](=O)[O-])o1,34.6*,32.2*,nt,17.8,13.1,13.6,nt,PAFAH2 confirm=7.8;mABHD4 conf=33.4*
Cc1cc(C)cc(C(=O)OCCCN(C)C2CN(Cc3cn(Cc4ccccc4Cl)nn3)S(=O)(=O)C2)c1 (stereo unspecified),nt,-4.8,nt,nt,nt,nt,nt,
CC1=C([N+](=O)[O-])C(c2ccccc2)C2=C(N1)c1ccccc1C2=O (stereo unspecified),8.0,18.6,14.6,21.2,0.1,4.7,nt,
COc1ccc(C(=O)c2nccc3cc(OC)c(OC)cc23)cc1OC,11.6,nt,4.8,15.3,10.2,56.5*,8.1,
Cc1ccc(/C=C2/C(=O)c3ccc(C(=O)O)cc3C2=O)o1,16.5,34.3*,nt,22.1,14.4,25.8*,17.0,mABHD4 conf=-6.0
COc1ccccc1OCC(=O)N(Cc1nc(-c2ccc(Cl)cc2)no1)C(C)C,6.7,-8.8,9.9,-7.9,4.8,0.5,nt,

# Source: PubChem BioAssay (The Scripps Research Institute Molecular Screening Center)
